Results pooled from the literature.
Protocols differ between the studies behind these lines.
Target: Serine/threonine-protein kinase ICK (CILK1, Homo sapiens, UniProt Q9UPZ9)
Residues used in one study (Q9UPZ9 1-632): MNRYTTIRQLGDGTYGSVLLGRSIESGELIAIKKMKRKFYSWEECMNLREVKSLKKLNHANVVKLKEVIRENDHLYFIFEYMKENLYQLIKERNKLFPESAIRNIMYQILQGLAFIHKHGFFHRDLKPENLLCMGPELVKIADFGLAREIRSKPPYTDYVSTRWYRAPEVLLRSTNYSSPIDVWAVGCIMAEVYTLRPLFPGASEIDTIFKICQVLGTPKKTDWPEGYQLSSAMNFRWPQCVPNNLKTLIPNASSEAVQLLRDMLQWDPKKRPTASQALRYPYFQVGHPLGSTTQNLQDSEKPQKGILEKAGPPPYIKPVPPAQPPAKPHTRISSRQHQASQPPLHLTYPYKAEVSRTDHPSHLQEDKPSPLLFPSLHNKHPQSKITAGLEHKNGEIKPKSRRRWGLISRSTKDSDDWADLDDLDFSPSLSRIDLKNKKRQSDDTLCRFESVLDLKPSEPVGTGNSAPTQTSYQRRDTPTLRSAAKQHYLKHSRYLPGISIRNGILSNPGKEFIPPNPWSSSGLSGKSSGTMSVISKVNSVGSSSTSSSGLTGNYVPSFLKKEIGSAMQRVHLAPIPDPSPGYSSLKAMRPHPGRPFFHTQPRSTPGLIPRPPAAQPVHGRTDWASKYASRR

For CN(CCCC(F)(F)F)c1nccc(-c2cnn3ncccc23)n1, the remaining binding was 100% (binding; 1 µM).
CCOCCn1cc(C(=O)Nc2ccc(-n3nc(-c4cccnc4)cc3C(F)(F)F)cn2)ccc1=O has a remaining binding of 99% (cell-free assay; competition with immobilised ligand; 1 µM).
C[C@@H]1CCN(c2nccc(-c3cnn4ncccc34)n2)C1 has a remaining binding of 58% (binding; 1 µM).
With CNC(=O)Nc1ccc2c(c1)[C@@]1(CC2)OC(=O)N(CC(=O)N(Cc2ccc(F)cc2)[C@@H](C)C(F)(F)F)C1=O the remaining binding was 67% (binding; competition with immobilised ligand; 1 µM).
The remaining binding of C[C@@H](c1ccc(-n2cnc3c(N)ncnc32)cc1)N1CCc2nn(C)c(Cc3ccccc3)c2C1=O is reported as 48% (binding; competition with immobilised ligand; 0.1 µM).
The remaining binding of O=C(c1ccc(Nc2nccc(-c3cc4ccccc4s3)n2)cc1)N1CCC(N2CCCC2)CC1 is reported as 74% (binding; competition with immobilised ligand; 1 µM).
For CS(=O)(=O)NCC[C@H](NC(=O)c1cncc2c1cnn2-c1ccc(F)cc1)c1ccnc(S(C)(=O)=O)c1, the remaining binding was 100% (binding; competition with immobilised ligand; 1 µM).
The remaining binding of COc1ccnn2ncc(-c3ccnc(N(C)C)n3)c12 is reported as 74% (binding; 1 µM).
CNC(=O)[C@@H]1CC[C@@H](n2c(-c3ccc4cnccc4c3)nc3ccc(C(=O)NCc4cccc(C(N)=O)c4)cc32)C1 gave a remaining binding of 100% (binding; competition with immobilised ligand; 1 µM).
Cc1cnn2ncc(-c3ccnc(N(C)C)n3)c2c1 gave a remaining binding of 82% (binding; 1 µM).
COc1cccc(CNC(=O)c2nc3scc(COCc4ccc(C(=O)O)cc4)c3c(=O)[nH]2)c1 gave a remaining binding of 66.1% (cell-free assay; competition with immobilised ligand; 1 µM).
For CN(C)c1ncc(F)c(-c2cnn3ncccc23)n1, the remaining binding was 89% (binding; 1 µM).
O=C(Nc1cccnn1)N1CC(C/C=C/c2cncc(Oc3ccc(C(F)(F)F)cn3)n2)C1 gave a remaining binding of 80% (cell-free assay; competition with immobilised ligand; 1 µM).
O=C(Nc1c[nH]nc1C(=O)NC1CCNCC1)c1cc(F)cc(F)c1 gave a remaining binding of 84% (binding; competition with immobilised ligand; 1 µM).
CN([C@@H]1CCc2c(CC(=O)O)c3ccccc3n2C1)S(=O)(=O)c1ccc(F)cc1 has a remaining binding of 100% (cell-free assay; competition with immobilised ligand; 1 µM).
For COc1cnc(Nc2cccc(S(N)(=O)=O)c2)nc1N1CCN(c2ccccc2)CC1, the remaining binding was 72% (binding; competition with immobilised ligand; 1 µM).
The remaining binding of N[C@H]1CCN(c2nccc(-c3cnn4ncccc34)n2)C1 is reported as 100% (binding; 1 µM).
For Cc1cnc(Nc2ccc(C(=O)N3CCC(N4CCCC4)CC3)cc2)nc1-c1cc2ccccc2s1, the remaining binding was 64% (binding; competition with immobilised ligand; 1 µM).
C=CC(=O)N1CCC(C(=O)NCC(=O)N2CCN(c3nc(-c4cnc(N)nc4C(F)F)nc(N4CCOCC4)n3)CC2)CC1 gave a remaining binding of 95% (binding; competition with immobilised ligand; 1 µM).
The remaining binding of O=C(NCCCN1CCOCC1)c1ccc(Nc2nccc(-c3cc4ccccc4s3)n2)cc1 is reported as 64% (binding; competition with immobilised ligand; 1 µM).
c1cncc(-c2cccc(Nc3nccc(NC4CCCCC4)n3)c2)c1 has a remaining binding of 50% (binding; competition with immobilised ligand; 10 µM).
